The values that follow come from ChEMBL document CHEMBL1136799, “Design and synthesis of pyrrolidine-5,5'-trans-lactams (5-oxo-hexahydropyrrolo[3,2-b]pyrroles) as novel mechanism-based inhibitors of human cytomegalovirus protease. 4. Antiviral activity and plasma stability” (J Med Chem, 2003).

pIC50, pKi: −log10 of the molar value.

Data set [1] concerns Human betaherpesvirus 5. Description: Concentration required to inhibit human cytomegalovirus HCMV-AD169 in ELISA assay.
A short description of data set [2]: Compound was tested for its stability in human plasma. It is filed as ADME, organism-based.
Data set [3] has as its target T1, Capsid scaffolding protein (Human cytomegalovirus (strain AD169) (HHV-5) (Human herpesvirus 5), UniProt P16753).
T1 sequence (P16753 whole entry): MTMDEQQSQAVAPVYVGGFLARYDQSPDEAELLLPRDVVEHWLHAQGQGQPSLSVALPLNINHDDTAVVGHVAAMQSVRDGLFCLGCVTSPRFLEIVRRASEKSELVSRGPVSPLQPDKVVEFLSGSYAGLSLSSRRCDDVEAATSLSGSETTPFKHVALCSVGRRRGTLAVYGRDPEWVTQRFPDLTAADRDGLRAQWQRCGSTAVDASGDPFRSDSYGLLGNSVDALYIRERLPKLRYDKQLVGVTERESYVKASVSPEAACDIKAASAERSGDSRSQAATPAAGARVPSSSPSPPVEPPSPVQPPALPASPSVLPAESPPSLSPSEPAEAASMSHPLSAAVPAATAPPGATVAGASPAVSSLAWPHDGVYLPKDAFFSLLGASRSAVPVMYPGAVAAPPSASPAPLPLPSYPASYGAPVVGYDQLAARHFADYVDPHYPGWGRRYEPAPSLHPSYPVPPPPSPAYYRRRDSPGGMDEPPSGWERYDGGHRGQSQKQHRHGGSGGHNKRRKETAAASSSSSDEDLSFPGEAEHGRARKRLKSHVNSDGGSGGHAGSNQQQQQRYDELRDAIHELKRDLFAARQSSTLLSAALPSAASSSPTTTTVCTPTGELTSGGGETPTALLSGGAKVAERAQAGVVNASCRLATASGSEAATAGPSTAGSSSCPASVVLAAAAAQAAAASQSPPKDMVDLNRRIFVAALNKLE
The data set can be described thus: Potency against human cytomegalovirus protease in HCMV pNA assay. Set-up: species or system Human herpesvirus 5 strain AD169.

The next data set deals with Vero. The data set can be described thus: Growth inhibition of cytomegalovirus in Vero cells. The data set is classed as functional, Human betaherpesvirus 5.
Data set [4] deals with T1, Capsid scaffolding protein. The data set can be described thus: Inhibition of human cytomegalovirus protease in HCMV pNA assay. Also noted: species or system Human herpesvirus 5 strain AD169.
Data set [5] addresses T2, Acetylcholinesterase (Homo sapiens, UniProt P22303). Description: Concentration of compound required to inhibit Acetylcholinesterase.
For data set [6], the system named is Human betaherpesvirus 5. The data set can be described thus: Concentration required to inhibit human cytomegalovirus HCMV-AD169 in ELISA assay. This is another data set of the same source.
Data set [7] is described as follows: Concentration of compound required to inhibit elastase.
Data set [8] deals with T3, Prothrombin (Homo sapiens, UniProt P00734). Description: Concentration of compound required to inhibit thrombin.
Data set [9] can be described thus: T 1/2 in dog. The data set is classed as ADME, organism-based, Canis lupus familiaris. To be noted: in vivo. The method in brief: (§1)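 Dog pharmacokinetics after intravenous administration, with plasma clearance, volume of distribution and half-life derived from plasma drug levels.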
Data set [10] can be described thus: C max in dog. The data set is classed as ADME, organism-based, Canis lupus familiaris. The settings on record: in vivo.
For data set [11], the species on record is Cavia porcellus. The data set can be described thus: AUC 0-inf in guinea pig. The data set is classed as ADME, organism-based, Plasma. Also noted: time infinity. To be noted: in vivo.
A short description of data set [12]: Steady state distribution value in dog. The settings on record: in vivo, read-out: Vdss. It is filed as ADME, organism-based, Canis lupus familiaris. Put shortly: as §1
Data set [13] has as its target T3, Prothrombin. Description: Concentration required to inhibit thrombin.
Data set [14] can be described thus: T max in dog. The settings on record: in vivo. The data set is classed as ADME, organism-based, Canis lupus familiaris.
The species entered for data set [15] is Canis familiaris. Description: AUC 0-inf in dog. The data set is classed as ADME, organism-based, Canis lupus familiaris, Plasma. Set-up: time infinity. To be noted: in vivo.
Data set [16] in a line: Steady state distribution value in guinea pig. The data set is classed as ADME, organism-based, Cavia porcellus. The settings on record: in vivo, read-out: Vdss. Put shortly:
(§2)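 Guinea-pig pharmacokinetics after intravenous dosing, with plasma clearance, volume of distribution and half-life. Drug levels were also measured in brain and vitreous humor.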

Data set [17] addresses T2, Acetylcholinesterase. Description: Concentration required to inhibit Acetylcholinesterase.
Data set [18] is filed under the species Cavia porcellus. The data set can be described thus: AUC 0-t in guinea pig. It is filed as ADME, organism-based, Plasma. The settings on record: in vivo.
Data set [19] can be described thus: Bioavailability in dog. The data set is classed as ADME, organism-based, Canis lupus familiaris. To be noted: in vivo. The method in brief: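 Oral bioavailability in dog, set against intravenous administration in the same study.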
For data set [20], the species on record is Canis familiaris. The data set can be described thus: AUC 0-t in dog. To be noted: in vivo. It is filed as ADME, organism-based, Canis lupus familiaris, Plasma.
Data set [21] can be described thus: T max in guinea pig. It is filed as ADME, organism-based, Cavia porcellus. To be noted: in vivo.
A short description of data set [22]: Clearance value in dog. It is filed as ADME, organism-based, Canis lupus familiaris. The settings on record: in vivo. Put shortly:
as §1

Data set [23] is described as follows: Clearance value in guinea pig. The settings on record: in vivo. It is filed as ADME, organism-based, Cavia porcellus. The method in brief: as §2
Data set [24] is described as follows: C max in guinea pig. To be noted: in vivo. It is filed as ADME, organism-based, Cavia porcellus.
The subject of data set [25] is Human betaherpesvirus 5. Description: Concentration required to inhibit human cytomegalovirus HCMV-AD169 in antiviralplaque reduction assay. The data set is classed as functional, organism-based.
Data set [26] is described as follows: T 1/2 in guinea pig. It is filed as ADME, organism-based, Cavia porcellus. The settings on record: in vivo. Put shortly:
as §2

Data set [27] is described as follows: Concentration required to inhibit elastase.

T2 sequence (P22303 whole entry): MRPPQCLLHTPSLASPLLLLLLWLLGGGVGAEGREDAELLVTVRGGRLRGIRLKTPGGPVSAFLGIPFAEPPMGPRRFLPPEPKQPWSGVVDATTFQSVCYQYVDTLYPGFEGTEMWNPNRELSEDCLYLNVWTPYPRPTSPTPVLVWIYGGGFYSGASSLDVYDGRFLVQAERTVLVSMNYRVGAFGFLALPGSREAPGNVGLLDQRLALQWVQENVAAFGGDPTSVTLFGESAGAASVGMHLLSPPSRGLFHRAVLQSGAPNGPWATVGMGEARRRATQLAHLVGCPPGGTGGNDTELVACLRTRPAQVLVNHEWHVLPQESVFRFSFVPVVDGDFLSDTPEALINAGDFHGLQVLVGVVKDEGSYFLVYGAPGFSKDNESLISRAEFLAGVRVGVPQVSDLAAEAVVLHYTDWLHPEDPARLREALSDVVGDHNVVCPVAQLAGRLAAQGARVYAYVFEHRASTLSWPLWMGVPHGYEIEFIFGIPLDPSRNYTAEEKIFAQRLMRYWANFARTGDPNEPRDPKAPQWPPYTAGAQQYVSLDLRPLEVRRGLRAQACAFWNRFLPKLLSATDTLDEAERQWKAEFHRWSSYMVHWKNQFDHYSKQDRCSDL

In the case of `CC(C)c1ccc(NC(=O)N2CCC[C@H]2C(=O)N2CC[C@H]3[C@H]2[C@H](C)C(=O)N3C(=O)C2CC2)cc1`, the pIC50 in the data set with Human betaherpesvirus 5 [1] is 4.51; in data set [4] it was 6.70. In data set [2], this compound gave a half-life of 0.5 h. In addition, the pKi in data set [3] is 8.70. In addition, the CCID50 in the data set with Vero came out at 274 µM.

The compound `CC(C)c1ccc(NC(=O)N2CCC[C@H]2C(=O)N2CC[C@H]3[C@H]2[C@H](C)C(=O)N3C(=O)[C@@H]2[C@H](C)[C@@H]2C)cc1` had a half-life in data set [2] of 6 h. Also, the pIC50 against Acetylcholinesterase [5] is under 4.00; in the data set on Human betaherpesvirus 5 [6], 5.00; in data set [4], 6.52; in [7], under 5.00; against Prothrombin [8], under 3.70. In addition, the pKi in data set [3] is 7.80. Further, in the data set with Vero, the CCID50 came to 219 µM.

`CC(C)c1ccc(NC(=O)N2CCC[C@H]2C(=O)N2CC[C@H]3[C@H]2[C@H](C)C(=O)N3c2nc3ccc(OC(F)(F)F)cc3s2)cc1`: the pIC50 with Human betaherpesvirus 5 [1] was 5.28; in [4] it was 6.34. Besides, the half-life in [2] is 11 h. Further, the pKi in data set [3] is 7.70. For the same compound, the CCID50 with Vero was over 500 µM.

For `CC(C)c1ccc(NC(=O)N2CCC[C@H]2C(=O)N2CC[C@H]3[C@H]2[C@H](C)C(=O)N3c2nc3ccccc3s2)cc1`, the values for the half-life in data set [9], in data set [2] and in data set [26] were 1.5 h, over 24 h and 1 h, respectively. The Cmax was 5480 ng/mL in [10] and 32000 ng/mL in data set [24]. In addition, the “AUC 0-infinity” value in the data set listed under Cavia porcellus [11] is 2230 ng/mL/h; in the data set filed under Canis familiaris [15], 9750 ng/mL/h. The Vd in data set [12] stood at 0.8 L/kg; in data set [16], 1.6 L/kg. For the same compound, the pIC50 was under 3.70 against Prothrombin [13]; under 4.00 on Acetylcholinesterase [17]; 6.74 in data set [4]; 5.30 with Human betaherpesvirus 5 [25]; under 5.00 in data set [27]. Also, the Tmax in [14] and in [21] was 4.8 min in each case. In data set [3], the pKi was 8.00. Besides, the entries for the “AUC 0-t” value in the data set filed under Cavia porcellus [18] and in the data set listed under Canis familiaris [20] were 2210 ng/mL/h and 9660 ng/mL/h, respectively. In the data set with Vero, this compound showed a CCID50 of over 500 µM. Further, the bioavailability in data set [19] stood at 29%. For the same compound, the results for the clearance in [22] and in data set [23] were 8 mL/min/kg and 60 mL/min/kg, respectively.

As to `CC(C)c1ccc(NC(=O)N2CCC[C@H]2C(=O)N2CC[C@H]3[C@H]2[C@H](C)C(=O)N3c2nc3cccnc3s2)cc1`, the pIC50 with Human betaherpesvirus 5 [1] is 5.44; in data set [4], 6.54. The compound also had a half-life in [2] of 8 h. The compound further had a pKi in [3] of 7.68. In the data set on Vero, the CCID50 was under 31 µM.

Regarding `CCOC(=O)c1ccc2nc(N3C(=O)[C@@H](C)[C@@H]4[C@@H]3CCN4C(=O)[C@@H]3CCCN3C(=O)Nc3ccc(C(C)C)cc3)sc2c1`, the results for the pIC50 (in the data set on Human betaherpesvirus 5 [1]; in [4]) were 5.29 and 6.46, respectively. This compound also showed a half-life in [2] of 9 h. Moreover, the pKi in data set [3] was 8.13. Also, in the data set with Vero, the CCID50 is over 500 µM.

`CC(C)c1ccc(NC(=O)N2CCC[C@H]2C(=O)N2CC[C@H]3[C@H]2[C@H](C)C(=O)N3c2nc3ccc([N+](=O)[O-])cc3s2)cc1` gave a half-life in [2] of 24 h. For the same compound, the negative-log Ki (pKi) in [3] was 7.60. In the data set on Vero, this compound came in with a CCID50 of 128 µM. The pIC50 in [4] is 6.41; with Human betaherpesvirus 5 [25], 5.06.

In data set [2], `CC(C)c1ccc(NC(=O)N2CCC[C@H]2C(=O)N2CC[C@H]3[C@H]2[C@H](C)C(=O)N3C(=O)C2[C@@H](C)[C@H]2C)cc1` (stereo not given in full) showed a half-life of 1.5 h. The same compound came in with a CCID50 with Vero of 375 µM. The pIC50 is 5.74 in [4] and under 4.52 with Human betaherpesvirus 5 [25].

Compound `CC(C)c1ccc(NC(=O)N2CCC[C@H]2C(=O)N2CC[C@H]3[C@H]2[C@H](C)C(=O)N3c2nccs2)cc1` showed a half-life in [2] of over 24 h. Further, the pKi in [3] was 6.35. Further, the CCID50 in the data set with Vero was 280 µM. In addition, the pIC50 is 5.82 in data set [4] and under 4.52 in the data set with Human betaherpesvirus 5 [25].

For `CC(C)c1ccc(NC(=O)N2CCC[C@H]2C(=O)N2CC[C@H]3[C@H]2[C@H](C)C(=O)N3c2nc3ccc(CO)cc3s2)cc1`, the pIC50 with Human betaherpesvirus 5 [1] is 6.28; in data set [4], 6.51. This compound also showed a half-life in [2] of over 20 h. In data set [3], the pKi is 7.40. In the data set on Vero, this compound yielded a CCID50 of 125 µM.
